# Biological target: T1, Dual specificity mitogen-activated protein kinase kinase 4 (Homo sapiens) (UniProt P45985)
# T1 sequence (whole entry): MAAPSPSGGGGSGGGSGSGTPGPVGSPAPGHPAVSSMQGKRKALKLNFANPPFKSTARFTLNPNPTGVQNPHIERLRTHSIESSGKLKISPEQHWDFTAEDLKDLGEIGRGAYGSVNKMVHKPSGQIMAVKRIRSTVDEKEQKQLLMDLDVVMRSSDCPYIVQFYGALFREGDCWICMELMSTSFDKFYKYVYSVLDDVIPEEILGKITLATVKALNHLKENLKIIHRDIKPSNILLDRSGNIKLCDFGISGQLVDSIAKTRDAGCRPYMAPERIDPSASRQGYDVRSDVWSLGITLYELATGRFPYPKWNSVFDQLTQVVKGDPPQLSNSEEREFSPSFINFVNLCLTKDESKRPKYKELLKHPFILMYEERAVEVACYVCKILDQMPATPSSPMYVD
# Assay: Inhibition of wild-type human partial length MKK4 (S84 to D399 residues) expressed in mammalian expression system assessed as residual activity at 30 nM by KINOMEscan method relative to control
# Outline: (§1)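 KINOMEscan competition binding against an immobilised ligand, run at the lower compound concentrations named in each line. Binding is reported as percentage of control (POC), with low POC indicating high affinity.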
row,Activity,SMILES
1,4.1%,CCCS(=O)(=O)Nc1ccc(F)c(C(=O)c2ccc3[nH]c4ncc(-c5ccc(C(=O)NCCCCNC(=O)c6ccc(-c7c8ccc(=[N+](C)C)cc-8oc8cc(N(C)C)ccc78)c(C(=O)[O-])c6)nc5)cc4c3c2)c1F

# Biological target: Serine/threonine-protein kinase B-raf (Homo sapiens) (UniProt P15056)
# Sequence (P15056 whole entry): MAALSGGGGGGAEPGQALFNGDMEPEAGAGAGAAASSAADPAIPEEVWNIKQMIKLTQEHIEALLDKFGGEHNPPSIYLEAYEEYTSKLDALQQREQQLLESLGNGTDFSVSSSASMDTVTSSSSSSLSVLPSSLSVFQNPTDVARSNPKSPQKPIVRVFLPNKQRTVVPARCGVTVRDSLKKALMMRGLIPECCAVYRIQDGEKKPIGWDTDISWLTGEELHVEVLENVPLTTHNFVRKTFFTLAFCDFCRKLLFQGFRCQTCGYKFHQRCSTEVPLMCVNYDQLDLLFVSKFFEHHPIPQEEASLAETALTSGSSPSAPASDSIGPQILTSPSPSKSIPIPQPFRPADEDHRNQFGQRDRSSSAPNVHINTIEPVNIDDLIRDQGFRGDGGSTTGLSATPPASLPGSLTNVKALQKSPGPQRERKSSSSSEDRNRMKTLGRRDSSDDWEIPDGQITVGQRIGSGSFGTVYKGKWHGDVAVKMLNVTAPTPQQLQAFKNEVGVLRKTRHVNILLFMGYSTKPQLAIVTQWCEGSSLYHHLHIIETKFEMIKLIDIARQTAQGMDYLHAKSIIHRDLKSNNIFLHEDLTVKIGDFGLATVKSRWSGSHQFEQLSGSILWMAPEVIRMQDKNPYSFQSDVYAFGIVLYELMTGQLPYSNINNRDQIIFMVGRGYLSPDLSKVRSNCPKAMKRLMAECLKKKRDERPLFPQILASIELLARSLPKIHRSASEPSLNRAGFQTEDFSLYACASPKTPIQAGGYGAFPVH
# Assay: Inhibition of BRAF (unknown origin) assessed as assessed as residual activity relative to control
# Outline: (§2)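 DiscoverX KINOMEscan binding assay: the compound at 100 nM competes with an immobilised ligand for kinase binding. Read-out is POC (percentage of control), where lower values mean stronger binding.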
row,Activity,SMILES
1,92%,CCCS(=O)(=O)Nc1ccc(F)c(C(=O)c2ccc3[nH]c4ncc(-c5ccc(C(=O)NCCCCNC(=O)c6ccc(-c7c8ccc(=[N+](C)C)cc-8oc8cc(N(C)C)ccc78)c(C(=O)[O-])c6)nc5)cc4c3c2)c1F

# Biological target: T1, Dual specificity mitogen-activated protein kinase kinase 4 (Homo sapiens)
# Assay: Inhibition of wild-type human partial length MKK4 (S84 to D399 residues) expressed in mammalian expression system assessed as residual activity at 100 nM by KINOMEscan method relative to control
# Outline: as §2
row,Activity,SMILES
1,4.3%,CCCS(=O)(=O)Nc1ccc(F)c(C(=O)c2ccc3[nH]c4ncc(-c5ccc(C(=O)NCCCCNC(=O)c6ccc(-c7c8ccc(=[N+](C)C)cc-8oc8cc(N(C)C)ccc78)c(C(=O)[O-])c6)cc5)cc4c3c2)c1F
2,4.5%,CCCS(=O)(=O)Nc1ccc(F)c(C(=O)c2ccc3[nH]c4ncc(-c5ccc(C(=O)NCCCNC(=O)c6ccc(-c7c8ccc(=[N+](C)C)cc-8oc8cc(N(C)C)ccc78)c(C(=O)[O-])c6)nc5)cc4c3c2)c1F
3,19%,CCCS(=O)(=O)Nc1ccc(F)c(C(=O)c2ccc3[nH]c4ncc(-c5ccc(C(=O)NCCNC(=O)c6ccc(-c7c8ccc(=[N+](C)C)cc-8oc8cc(N(C)C)ccc78)c(C(=O)[O-])c6)cc5)cc4c3c2)c1F
4,13%,CCCS(=O)(=O)Nc1ccc(F)c(C(=O)c2ccc3[nH]c4ncc(-c5ccc(C(=O)NCCCNC(=O)c6ccc(-c7c8ccc(=[N+](C)C)cc-8oc8cc(N(C)C)ccc78)c(C(=O)[O-])c6)cc5)cc4c3c2)c1F
5,6.6%,CN(C)c1ccc2c(-c3ccc(C(=O)NCC(=O)Nc4ccc(-c5cnc6[nH]cc(C(=O)c7c(F)ccc(NS(=O)(=O)Cc8ccccc8)c7F)c6c5)cn4)cc3C(=O)[O-])c3ccc(=[N+](C)C)cc-3oc2c1
6,13%,CCCS(=O)(=O)Nc1ccc(F)c(C(=O)c2ccc3[nH]c4ncc(-c5ccc(NC(=O)CNC(=O)c6ccc(-c7c8ccc(=[N+](C)C)cc-8oc8cc(N(C)C)ccc78)c(C(=O)[O-])c6)cc5)cc4c3c2)c1F
7,13%,CN(C)c1ccc2c(-c3ccc(C(=O)NCCCCC(=O)Nc4ccc(-c5cnc6[nH]cc(C(=O)c7c(F)ccc(NS(=O)(=O)Cc8ccccc8)c7F)c6c5)cn4)cc3C(=O)[O-])c3ccc(=[N+](C)C)cc-3oc2c1
8,14%,CCCS(=O)(=O)Nc1ccc(F)c(C(=O)c2c[nH]c3ncccc23)c1F
9,1.3%,CCCS(=O)(=O)Nc1ccc(F)c(C(=O)c2ccc3[nH]c4ncc(-c5ccc(C(=O)NCCCCNC(=O)c6ccc(-c7c8ccc(=[N+](C)C)cc-8oc8cc(N(C)C)ccc78)c(C(=O)[O-])c6)nc5)cc4c3c2)c1F
10,9.3%,CCCS(=O)(=O)Nc1ccc(F)c(C(=O)c2ccc3[nH]c4ncc(-c5cnc(C(=O)NCCCCNC(=O)c6ccc(-c7c8ccc(=[N+](C)C)cc-8oc8cc(N(C)C)ccc78)c(C(=O)[O-])c6)nc5)cc4c3c2)c1F
11,32%,CCCS(=O)(=O)Nc1ccc(F)c(C(=O)c2ccc3[nH]c4ncc(-c5ccc(C(=O)NCCCCCNC(=O)c6ccc(-c7c8ccc(=[N+](C)C)cc-8oc8cc(N(C)C)ccc78)c(C(=O)[O-])c6)cc5)cc4c3c2)c1F
12,4.8%,CCCS(=O)(=O)Nc1ccc(F)c(C(=O)c2ccc3[nH]c4ncc(-c5ccc(C(=O)NCCCCCCNC(=O)c6ccc(-c7c8ccc(=[N+](C)C)cc-8oc8cc(N(C)C)ccc78)c(C(=O)[O-])c6)nc5)cc4c3c2)c1F
13,11%,CCCS(=O)(=O)Nc1ccc(F)c(C(=O)c2c[nH]c3ncc(-c4ccc(NC(=O)CNC(=O)c5ccc(-c6c7ccc(=[N+](C)C)cc-7oc7cc(N(C)C)ccc67)c(C(=O)[O-])c5)cc4)cc23)c1F
14,57%,CCCS(=O)(=O)Nc1ccc(F)c(C(=O)c2c[nH]c3ncc(-c4ccc(NC(=O)CCCCNC(=O)c5ccc(-c6c7ccc(=[N+](C)C)cc-7oc7cc(N(C)C)ccc67)c(C(=O)[O-])c5)nc4)cc23)c1F
15,6.6%,CCCS(=O)(=O)Nc1ccc(F)c(C(=O)c2ccc3[nH]c4ncc(-c5ccc(C(=O)NCCCCCCNC(=O)c6ccc(-c7c8ccc(=[N+](C)C)cc-8oc8cc(N(C)C)ccc78)c(C(=O)[O-])c6)cc5)cc4c3c2)c1F
16,8.4%,CCCS(=O)(=O)Nc1ccc(F)c(C(=O)c2c[nH]c3ncc(-c4ccc(NC(=O)CNC(=O)c5ccc(-c6c7ccc(=[N+](C)C)cc-7oc7cc(N(C)C)ccc67)c(C(=O)[O-])c5)nc4)cc23)c1F
17,9.2%,CCCS(=O)(=O)Nc1ccc(F)c(C(=O)c2c[nH]c3ncc(-c4ccc(NC(=O)CNC(=O)OC(C)(C)C)cc4)cc23)c1F

# Biological target: T1, Dual specificity mitogen-activated protein kinase kinase 4 (Homo sapiens)
# Assay: Inhibition of wild-type human partial length MKK4 (S84 to D399 residues) expressed in mammalian expression system assessed as residual activity at 10 nM by KINOMEscan method relative to control
# Outline: as §1
row,Activity,SMILES
1,18%,CCCS(=O)(=O)Nc1ccc(F)c(C(=O)c2ccc3[nH]c4ncc(-c5ccc(C(=O)NCCCCNC(=O)c6ccc(-c7c8ccc(=[N+](C)C)cc-8oc8cc(N(C)C)ccc78)c(C(=O)[O-])c6)nc5)cc4c3c2)c1F

# From ChEMBL document CHEMBL4732074, “Design and synthesis of novel fluorescently labeled analogs of vemurafenib targeting MKK4” (Eur J Med Chem, 2021)
